Most compounds without a hit are left out; they make up all but 2% or so of the library.
AI-2 QS mod = modulates the Vibrio harveyi AI-2 quorum sensing system; Vibrio harveyi JMH597 AI-2 luminescence/OD600 ratio, 9 h; hits give low values; strain lacks LuxN and CqsS sensors; 0 = neutral-control median; activity change, % at 7.5 µM; hit rate 0.4% among 300,000; AID 2094; in the data active = activity change below about -75%, passing the limit was not always enough;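 also: luminescence divided by OD600 gain over 9 h not by final OD600 alone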
HIF act = HIF pathway transcriptional activation. U2OS HRE-luciferase reporter, luminescence; normalized: DMSO 0%, desferrioxamine 100%. activation, % at 7.5 µM (by protocol). hit rate 0.32% among 300,000. AID 1910;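 active = mean activation of at least 10% of the iron chelator positive control signal, with at least half of replicates also reaching 10%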
T cruzi repl = T. cruzi replication inhibition; T. cruzi beta-gal in NIH3T3, luminescence, 90 h; inhibition, % (no concentration beside the values); hit rate 1.4% among 300,000;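 active = mean inhibition across valid replicates above about 55%, limit read from the data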;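 also: signal also drops with host cell toxicity which is not excluded here; 0% = plate median of DMSO wells and 100% = zero luminescence signal; higher percent means less beta-gal luminescence so fewer parasites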
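assay system = mouse NIH/3T3 fibroblasts infected with β-gal-expressing T. cruzi Tulahuen C4 | input = 5,000 NIH/3T3 host cells per well | buffer or medium = DMEM plus 2% FBS | timing = 3 h host attachment, then at least 90 h co-culture | measured by = GalScreen luminescence, 60 min | evaluation = luminescence reflecting intracellular parasite burden, expressed as percent inhibition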
ARNT-TACC3 inh = ARNT/TACC3 interaction disruption | Q9Y6A5 | AlphaScreen His-ARNT PAS-B/GST-TACC3 binding, luminescence; TACC3 fragment carries E629A point mutation | AID 623870 | inhibition, % at 9.99 µM | hit rate 0.66% among 390,000;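 active = mean inhibition of replicates at least 50% and at least half of replicates each reaching 50%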;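 also: 0% = complete ARNT plus TACC3 wells and 100% = ARNT alone without TACC3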
Starred values were filed as active, the others as inactive; x = no result given; + = active, no number; ! = not confirmed by another sample.

SMILES	AI-2 QS mod	HIF act	T cruzi repl	ARNT-TACC3 inh
COc1cc(C(=O)O)nc2ccccc12	10	0	11	58*
Cc1ccc(C(CNS(=O)(=O)c2ccc(Br)cc2)N2CCN(C)CC2)cc1 (centres undefined)	7	0	10	-1
O=C(c1ccc2c(c1)OCO2)C1CCCN(C2CCN(CCc3ccccc3)CC2)C1 (centres undefined)	9	0	69*	5
Cc1ccc(Sc2ccc(CN3CCCC3)cc2[N+](=O)[O-])cc1	11	0	88*	39
CCOC(=O)[C@H]1[C@H]2COc3ccc(Cl)cc3[C@@H]2N2C(=O)c3ccc(Cl)cc3NC(=O)[C@@]12C	x	x	x	15*
Cc1ccccc1S(=O)(=O)N[C@@H]1CC[C@@H](CCn2cc(-c3ccccc3)nn2)O[C@@H]1CO	x	x	x	-12
Cc1cccc(NC(=O)NNC(=O)c2ccccn2)c1	x	x	x	48*
O=C(N[C@@H]1CC[C@@H](CC(=O)N2CCc3ccccc3C2)O[C@@H]1CO)C1CC1	x	x	x	5
CCCCSc1nc(N)c(C#N)c(-c2cccs2)c1C#N	-11	0	27	1
S=C(N/N=C/c1cccc2ccccc12)Nc1cccc(Cl)c1	-6	220*	13	2
Cc1ccc(OCCNC(=O)CCc2nc3sc4c(c3c(=O)[nH]2)CCCC4)cc1	24	45*	-5	-7
CCn1nc(C)c(NC(=O)/C=C/c2ccc(OC)c(COc3ccc(Cl)cc3Br)c2)c1C	0	0	55*	3
C[C@@H]1CN([C@H](C)CO)S(=O)(=O)c2ccc(C#CC3CC3)cc2O[C@@H]1CN(C)C(=O)c1ccncc1	x	x	x	-3
COc1ccc(C)cc1S(=O)(=O)N(CC(=O)NC1CCCC1)c1ccc(F)cc1	14	0	-6	46*
CCCNC(=O)Nc1ccc2c(c1)C(=O)N(C)C[C@@H](OC)[C@@H](C)CN(C(=O)C1CCOCC1)[C@@H](C)CO2	x	x	x	-12
C[C@@H]1CN([C@H](C)CO)C(=O)c2cc(C#CCN(C)C)cnc2O[C@H]1CN(C)C(=O)Cc1cccnc1	x	x	x	-3
Cc1cc2nc3c(=O)[nH]c(=S)[nH]c3nc2cc1NC(=O)C(F)(F)F	-42	-1	14	70*
C/C(=N/NC(=S)Nc1cccc(C)c1)c1cccc([N+](=O)[O-])c1	17	0	56*	x
C[C@@H]1CN([C@@H](C)CO)C(=O)c2cc(NS(=O)(=O)c3cn(C)cn3)ccc2O[C@@H](C)CCCCO[C@@H]1CN(C)C(=O)C1CCCCC1	x	x	x	-19
O=C(C[C@H]1C[C@@H]2c3cc(NS(=O)(=O)c4ccc(F)cc4)ccc3O[C@@H]2[C@@H](CO)O1)NC1CCCCC1	x	x	x	2
COc1ccc(C(c2nnnn2Cc2ccccc2)N2CCN(c3nc4ccccc4s3)CC2)cc1 (centres undefined)	2	-1	64*	2
CN(CCc1ccccn1)Cc1ccc(Cl)c(Cl)c1	-18	0	62*	0
CCOc1ccccc1NC(=O)CSc1ccc2nnc(-c3cccnc3)n2n1	39	-1	7	33
C/C(=N\NC(=O)c1ccc(Cl)cc1)c1ccccn1	-33	-5	61*	82*
COc1ccc(-c2nnc3c4ccccc4c(C)nn23)cc1S(=O)(=O)N1CCN(CCO)CC1	10	0	-7	+
SMILES	AI-2 QS mod	HIF act	T cruzi repl	ARNT-TACC3 inh
COc1ccc(-n2cc(-c3ccccc3)[n+]3c2CCCCC3)cc1	26	0	81*	-6
OCCCNC(=S)Nc1ccc2nc(-c3ccccn3)c(-c3ccccn3)nc2c1	26	x	-8	60*
C=CCn1c(Cc2cccs2)nnc1SCC(=O)Nc1ccc(C(=O)OCC)cc1	24	0	41	-1
Cc1ccc(NC(=O)CCC(=O)N/N=C/c2cc([N+](=O)[O-])ccc2O)cc1	20	2	-7	9
CCC(=O)N1C[C@H]2[C@@H](c3ccccc31)[C@@H](CO)N2Cc1ccccc1F	x	x	x	2
CC(C)NC(=O)N(C)C[C@@H]1Oc2ncc(-c3ccc(C(=O)N(C)C)cc3)cc2C(=O)N([C@H](C)CO)C[C@@H]1C	x	x	x	-11
CCN(Cc1ccccc1)C(c1cccs1)c1nnnn1C1CCCCC1 (centres undefined)	32	0	56*	10
Cc1ccc(C)c(S(=O)(=O)N2CCN(C(=O)CCc3c[nH]c4ccccc34)CC2)c1	x	x	x	8
CCOC(=O)c1sc(=S)n(-c2ccccc2)c1C	6	19*	-18	x
CC1(c2ccc(OC(F)F)cc2)NC(=O)N(CC(=O)Nc2ccc(F)cc2)C1=O (centres undefined)	-94*	0	-1	2
N=c1c(S(=O)(=O)c2ccc(Cl)cc2)cc2c(=O)n3ccccc3nc2n1CCc1ccccc1	-2	0	58*	-5
C/C(=N\NC(=O)c1cc(-c2cccnc2)nc2ccccc12)c1ccc(O)cc1O	8	36*	47	-8
COc1ccccc1NC(=O)N[C@@H]1C=C[C@@H](CC(=O)N2CCC(Cc3ccccc3)CC2)O[C@H]1CO	x	x	x	-14
C[C@H]1CN([C@@H](C)CO)C(=O)c2cccc(NS(=O)(=O)c3ccc(Cl)cc3)c2O[C@@H]1CN(C)S(=O)(=O)c1ccc(F)cc1	x	x	x	4
Cc1noc(C)c1S(=O)(=O)Nc1ccc2c(c1)C(=O)N([C@@H](C)CO)C[C@@H](C)[C@@H](CN(C)S(=O)(=O)c1ccccc1)OCCCC[C@@H](C)O2	x	x	x	-5
C[C@@H]1CN([C@H](C)CO)C(=O)c2cc(NC(=O)Cc3cn(C)c4ccccc34)ccc2O[C@@H]1CN(C)CC1CC1	x	x	x	11
Cc1nnc2sc(SCC(=O)Nc3nccs3)nn2c1=O	18	0	1	76*
CCc1ccc(NC2=NCC(c3ccccc3)S2)cc1 (centres undefined)	-95*	5	20	3
CC(Oc1ccc2c(c1)c1ccnc3c4ccccc4c(=O)n2c13)C(=O)NCCN1CCOCC1 (centres undefined)	26	0	40	48*
Brc1ccc(-c2c[n+]3c(n2-c2ccccc2)SCC3)cc1	12	0	47	x
O=C(CCCCn1c(=O)c2ccccc2n(Cc2ccccc2)c1=O)NC1CCN(Cc2ccccc2)CC1	7	0	59*	2
COc1ccc(OC)c2[nH]c(=O)c(CCNS(=O)(=O)c3ccc(C)cc3)cc12	16	0	5	-15
NCC[C@@H]1CC[C@@H](NC(=O)C2CCCCC2)[C@H](CO)O1	x	x	x	-20
COc1ccc2nc3sc(C(=O)NCCCN4CCc5ccccc5C4)cc3cc2c1	-2	2	12	16
CCN(CC)CCSc1nnc2c3cc(F)ccc3n(Cc3ccccc3)c2n1	3	1	44	x
SMILES	AI-2 QS mod	HIF act	T cruzi repl	ARNT-TACC3 inh
CCCCOC(=O)Oc1ccc2c(=O)c(Oc3cccc(C)c3)coc2c1	-77*	1	-20	-1
O=C(NCCCn1ccnc1)Nc1ccc(Cl)c(Cl)c1	11	1	44	65*
Cc1ccc(S(=O)(=O)Nc2cccc3ncccc23)s1	25	2	53	70*
Cc1cccc(NC(=O)CSc2cccc3cccnc23)c1	-12	1	35	57*
COc1ccccc1-n1c(-c2ccccc2)c[n+]2c1CCc1ccccc1-2	41	0	76*!	0
Cc1cc(NCCN2CCOCC2)c2ccc3ccccc3c2n1	-3	1	65*	x
CCCNC1=C(N(C(C)=O)c2cccc(F)c2)C(=O)c2ccccc2C1=O	30	-1	55*	7
